Data reported in ChEMBL document CHEMBL1125182, “A new class of analogues of the bifunctional radiosensitizer alpha-(1-aziridinylmethyl)-2-nitro-1H-imidazole-1-ethanol (RSU 1069): the cycloalkylaziridines” (J Med Chem, 1991).

Key:
Cricetulus griseus = species on record: Cricetulus griseus; assay: The efficiency of radiosensitization is the concentration required to give an SER of 1.6 (in vitro); type: functional
Method in brief: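 Chinese hamster V79-171b monolayers in RPMI 1640 with 10% FCS, plated ~18 h at 37 °C. Made hypoxic with 95% N2/5% CO2 for 1 h, then given X-rays (320 kV, ~1.5 Gy/min) at room temperature. Drug removed after irradiation; colonies of ≥50 cells scored after 6-7 days. SER is the dose ratio for 25% survival on hypoxic curves ±compound; C1.6 read from SER-versus-concentration plot.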

[1] = Sensitizer enhancement ratio(SER) determined at the maximum nontoxic dose by measuring the number of cells killed at a conc 1.5 mM (in vitro); type: functional, Cricetulus griseus
Method in brief: (§1)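 V79-171b cells in RPMI 1640 with 10% FCS, held at maximum nontoxic drug level. Made hypoxic by 95% N2/5% CO2 purge for 1 h, then X-irradiated at room temperature (320 kV, ca. 1.5 Gy/min). Drug medium replaced and colonies (≥50 cells) scored at 6-7 days, 37 °C. SER = ratio of doses giving 25% survival on hypoxic curves without vs with drug.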

[2] = Plating efficiency of drug treated irradiated tumors relative to irradiated only group; type: ADME
Method in brief: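 Mice bearing KHT fibrosarcoma (200–500 mg, hypoxic fraction ca. 20%) given vehicle or compound ip 30–120 min before 15 Gy X-rays. Tumours were excised 18 h later, dissociated to single cells and plated in soft agar. Colonies were stained and counted after 12–16 days. Plating efficiency is relative to the irradiated-only group.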

[3] = Partition coefficient measured between octanol and 0.05 M NH4PO4 (pH 7.4) using shake-flask method; type: physicochemical; conditions: octanol/0.05 M NH4PO4 buffer
Mus musculus = assay: In vivo radiosensitizing activity measured as maximum tolerated dose in mice.; type: functional
[4] = (§2) IC50 of oxic to that of IC50 of hypoxic was determined in V79 cells; hypoxia selective cytotoxicity.; type: functional, Cricetulus griseus
Method in brief: (§3)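 V79-171b Chinese hamster cells in RPMI 1640 with 10% fetal calf serum, plated and incubated ca. 18 h at 37 °C, then exposed to a range of compound concentrations for 1 h at 37 °C under oxic or hypoxic conditions. Cells rinsed, colonies grown; ratio taken as IC50(oxic)/IC50(hypoxic). Means of replicate experiments agreeing within ±20%.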

[5] = Sensitizer enhancement ratio(SER) determined at the maximum nontoxic dose by measuring the number of cells killed at a conc […] (in vitro); type: functional, Cricetulus griseus; method in brief: as §1
[6] = Sensitizer enhancement ratio(SER) determined at the maximum nontoxic dose by measuring the number of cells killed at a conc 3 mM (in vitro); type: functional, Cricetulus griseus; method in brief: as §1
[7] = Sensitizer enhancement ratio(SER) determined at the maximum nontoxic dose by measuring the number of cells killed at a conc 10 mM (in vitro); type: functional, Cricetulus griseus
[8] = Sensitizer enhancement ratio(SER) determined at the maximum nontoxic dose by measuring the number of cells killed at a conc 0.75 mM (in vitro); type: functional, Cricetulus griseus
[9] = Sensitizer enhancement ratio(SER) determined at the maximum nontoxic dose by measuring the number of cells killed at a conc 2 mM (in vitro); type: functional, Cricetulus griseus
[10] = Sensitizer enhancement ratio(SER) determined at the maximum nontoxic dose by measuring the number of cells killed at a conc 3.0 mM (in vitro)
[11] = Sensitizer enhancement ratio(SER) determined at the maximum nontoxic dose by measuring the number of cells killed at a conc 1.9 (in vitro); type: functional, Cricetulus griseus; method in brief: as §1
V79 = assay: as §2; type: functional; conditions: Cricetulus griseus; method in brief: as §3
[12] = Sensitizer enhancement ratio(SER) determined at the maximum nontoxic dose by measuring the number of cells killed at a conc 0.38 mM (in vitro); type: functional, Cricetulus griseus; method in brief: as §1

Compound	C1.6 (Cricetulus griseus) [mM]	Fold reduction [2]	logD [3]	MTD (Mus musculus) [mg/kg]	Hypoxic selectivity ratio (IC50 oxic / IC50 hypoxic) [4]	SER [6]	also measured
CC1CCCC2C1N2CC(O)Cn1ccnc1[N+](=O)[O-] (stereo unspecified)	0.75	2.1	1.55	500	1	–	SER [1]: 2
O=[N+]([O-])c1nccn1CC(O)CN1CC1 (stereo unspecified)	0.33	6.7	0.33	100	50	–	SER [5]: 1.9
O=[N+]([O-])c1nccn1CC(O)CNC1COCC[C@@H]1Br (stereo partly specified)	1.8	13	-0.17	1500	1.2	1.8	–
O=[N+]([O-])c1nccn1CC(O)CN1C2CCCCCC21 (stereo unspecified)	1	–	1.44	–	1.4	1.7	–
CCOC(=O)C1CCC2C(C1)N2CC(O)Cn1ccnc1[N+](=O)[O-] (stereo unspecified)	3	–	1.13	–	1.1	2	–
O=C(O)C1CCN1CC(O)Cn1ccnc1[N+](=O)[O-] (stereo unspecified)	–	–	-2.02	–	1	–	SER [7]: 2.3
O=[N+]([O-])c1nccn1CC(O)CNC1CCCC[C@@H]1Br (stereo partly specified)	0.35	4.5	1.21	700	2.5	–	SER [8]: 2.4
O=[N+]([O-])c1nccn1CC(O)CN1CCC1 (stereo unspecified)	–	–	-1.51	–	1	–	SER [9]: 2
COC(=O)C1CCN1CC(O)Cn1ccnc1[N+](=O)[O-] (stereo unspecified)	–	–	-0.29	–	1	–	SER [10]: 2.1
O=[N+]([O-])c1nccn1CC(O)CN1C2CCCC21 (stereo unspecified)	0.48	6.1	0.37	450	2	–	SER [5]: 2
O=[N+]([O-])c1nccn1CC(O)CN1C2CCCCCCC21 (stereo unspecified)	0.75	2.6	1.84	500	1.2	2.1	–
O=[N+]([O-])c1nccn1CC(O)CN1C2CCCCC21 (stereo unspecified)	0.35	3.91	1.07	400	1.6	–	SER [11]: 1.9
O=[N+]([O-])c1nccn1CC(O)CNC1C2CCC(C2)[C@@H]1Br (stereo partly specified)	0.35	–	1.36	–	1.3	2.1	–
O=[N+]([O-])c1nccn1CC(O)CN1C2CCOCC21 (stereo unspecified)	–	5.7	0.07	800	–	–	SER [5]: 1.3; Cytotoxicity (V79): Unstable
O=[N+]([O-])c1nccn1CC(O)CNC1CCC[C@H]1Br (stereo partly specified)	0.75	4.3	0.43	1000	2.5	–	SER [1]: 2.3
O=[N+]([O-])c1nccn1CC(O)CN1C2C3CCC(C3)C21 (stereo unspecified)	3	–	1.6	–	1.4	1.6	–
O=[N+]([O-])c1nccn1CC(O)CN1C2CCc3ccccc3C21 (stereo unspecified)	–	–	2.15	–	1.2	–	SER [12]: 1.2
